Test results from ChEMBL document CHEMBL2046375, “Antiprotozoal sesquiterpene pyridine alkaloids from Maytenus ilicifolia” (J Nat Prod, 2012).
pIC50: −log10 of the molar value. The source made the active and inactive calls. The calls are words filed in the database; no cut-off is given here.

Tests used:
Leishmania amazonensis [1] = test: Antileishmanial activity against Leishmania amazonensis MPRO/BR/1972/M1841-LV-79 after 72 hrs by MTT assay; format: functional, organism-based; conditions: MPRO/BR/1972/M1841-LV-79, 72 h
Method in brief: (§1)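 Promastigotes from 4-day-old LIT cultures (10% heat-inactivated FCS), seeded at 8 × 10^6 parasites/mL. Compounds dissolved in DMSO, tested at 10 concentrations from 100 to 0.098 μg/mL. 72 h at 28 °C. MTT-PMS added, 75 min in dark at 28 °C, then 10% SDS for 30 min at room temperature. Absorbance read at 490 nm. Triplicate per concentration, IC50 from percentage cytotoxicity. Pentamidine isothionate was the reference drug.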

Trypanosoma cruzi [2] = test: Antitrypanosomal activity against epimastigotes of Trypanosoma cruzi after 72 hrs by MTT assay; format: functional, organism-based
Method in brief: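 Y-strain epimastigotes grown axenically at 28 °C in LIT with 10% FCS, harvested at 7 days (exponential phase). Test wells held 1 × 10^7 parasites/mL. Compounds from DMSO stock at 10 concentrations spanning 100–0.098 μg/mL. 72 h at 28 °C. MTT-PMS added, 75 min in dark, then 10% SDS for 30 min. Read at 595 nm, triplicate. Benznidazole served as reference.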

[3] = Selectivity index, ratio of IC50 for Balb/c mouse peritoneal macrophages to IC50 for epimastigotes of Trypanosoma cruzi
Method in brief: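 Ratio of IC50 in Balb/c peritoneal macrophages (24 h MTT) to IC50 against T. cruzi Y-strain epimastigotes (72 h MTT, 28 °C).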

[4] = Cytotoxicity against Balb/c mouse peritoneal macrophages after 24 hrs by MTT assay; format: cell-based; conditions: Peritoneal macrophage cell
Method in brief: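 Thioglycolate-elicited peritoneal macrophages (3 mL of 3% given i.p., harvested 3 days later by PBS pH 7.2 lavage). Cells in RPMI 1640 with 5% FCS, antibiotics and mercaptoethanol, stock suspension at 5 × 10^6 cells/mL. Mixed 1:1 with test solution, 24 h at 37 °C, 7.5% CO2. MTT added for 3 h, formazan dissolved in 2-propanol, OD read at 590 nm versus RPMI-only control. Triplicate.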

Leishmania chagasi [5] = test: Antileishmanial activity against Leishmania chagasi MHOM/BR/1974/PP75 after 72 hrs by MTT assay; format: functional, organism-based; conditions: MHOM/BR/1974/PP75, 72 h; method in brief: as §1
Leishmania chagasi [6] = test: Antileishmanial activity against Leishmania chagasi MHOM/BR/1974/PP75 at 100 uM after 72 hrs by MTT assay; format: functional, organism-based
Trypanosoma cruzi [7] = test: Antitrypanosomal activity against epimastigotes of Trypanosoma cruzi at 100 uM after 72 hrs by MTT assay; format: functional, organism-based
Leishmania amazonensis [8] = test: Antileishmanial activity against Leishmania amazonensis MPRO/BR/1972/M1841-LV-79 at 100 uM after 72 hrs by MTT assay; format: functional, organism-based

| SMILES | pIC50 (Trypanosoma cruzi [2]) | pIC50 (Leishmania amazonensis [1]) | Ratio IC50 [3] | pIC50 [4] | pIC50 (Leishmania chagasi [5]) | Activity (Leishmania chagasi [6]) | Activity (Trypanosoma cruzi [7]) | Activity (Leishmania amazonensis [8]) |
| --- | --- | --- | --- | --- | --- | --- | --- | --- |
| N=C(N)c1ccc(OCCCCCOc2ccc(C(=N)N)cc2)cc1 [PENTAMIDINE] |  | 5.15 |  |  | 5.29 |  |  |  |
| CC(=O)OC[C@]12[C@H](OC(C)=O)[C@@H](OC(=O)c3ccccc3)[C@@H]3[C@@H](O)[C@@]14O[C@@]3(C)COC(=O)c1cccnc1[C@@H](C)[C@H](C)C(=O)O[C@@H]([C@H](OC(C)=O)[C@@H]2OC(C)=O)[C@]4(C)O [ILICIFOLIUNINE A] | 4.56 | < 4.00 | 46.2 | 2.89 | < 4.00 |  |  |  |
| CC(=O)OC[C@]12[C@H](OC(C)=O)[C@@H](OC(=O)c3ccccc3)[C@@H]3[C@@H](OC(C)=O)[C@@]14O[C@@]3(C)COC(=O)c1cccnc1CCC(C)C(=O)O[C@@H]([C@H](OC(C)=O)[C@@H]2OC(C)=O)[C@]4(C)O (stereo partly specified) |  |  |  |  |  | inactive | inactive | inactive |
| CC(=O)OC[C@]12[C@H](OC(C)=O)[C@H](OC(C)=O)[C@@H]3[C@@H](OC(C)=O)[C@@]14O[C@@]3(C)COC(=O)c1cccnc1C(C)C(C)C(=O)O[C@@H]([C@H](OC(C)=O)[C@@H]2OC(=O)c1ccccc1)[C@]4(C)O (stereo partly specified) |  |  |  |  |  | inactive | inactive | inactive |

Now from value to molecule, other results behind:

| pIC50 (Trypanosoma cruzi [2]) | SMILES | pIC50 (Leishmania amazonensis [1]) | Ratio IC50 [3] | pIC50 [4] | pIC50 (Leishmania chagasi [5]) | Activity (Leishmania chagasi [6]) | Activity (Trypanosoma cruzi [7]) | Activity (Leishmania amazonensis [8]) |
| --- | --- | --- | --- | --- | --- | --- | --- | --- |
| 4.38 | CC(=O)OC[C@]12[C@H](OC(C)=O)[C@@H](OC(=O)c3ccccc3)[C@@H]3[C@@H](OC(C)=O)[C@@]14O[C@@]3(C)COC(=O)c1cccnc1[C@@H](C)[C@H](C)C(=O)O[C@@H]([C@H](OC(C)=O)[C@@H]2OC(C)=O)[C@]4(C)O | < 4.00 | 44 | 2.73 | 5.85 |  |  |  |
| 4.37 | O=C(Cn1ccnc1[N+](=O)[O-])NCc1ccccc1 [BENZNIDAZOLE] |  | 26.7 | 2.94 |  |  |  |  |
